Results as given in ChEMBL document CHEMBL1125748, “Non-steroidal antiandrogens. Design of novel compounds based on an infrared study of the dominant conformation and hydrogen-bonding properties of a series of anilide antiandrogens” (J Med Chem, 1991).

Columns and labels:
[1] = target: T1, Androgen receptor (Rattus norvegicus) (UniProt P15207); experiment: In vitro relative binding affinity for rat androgen receptor
T1 sequence (whole entry): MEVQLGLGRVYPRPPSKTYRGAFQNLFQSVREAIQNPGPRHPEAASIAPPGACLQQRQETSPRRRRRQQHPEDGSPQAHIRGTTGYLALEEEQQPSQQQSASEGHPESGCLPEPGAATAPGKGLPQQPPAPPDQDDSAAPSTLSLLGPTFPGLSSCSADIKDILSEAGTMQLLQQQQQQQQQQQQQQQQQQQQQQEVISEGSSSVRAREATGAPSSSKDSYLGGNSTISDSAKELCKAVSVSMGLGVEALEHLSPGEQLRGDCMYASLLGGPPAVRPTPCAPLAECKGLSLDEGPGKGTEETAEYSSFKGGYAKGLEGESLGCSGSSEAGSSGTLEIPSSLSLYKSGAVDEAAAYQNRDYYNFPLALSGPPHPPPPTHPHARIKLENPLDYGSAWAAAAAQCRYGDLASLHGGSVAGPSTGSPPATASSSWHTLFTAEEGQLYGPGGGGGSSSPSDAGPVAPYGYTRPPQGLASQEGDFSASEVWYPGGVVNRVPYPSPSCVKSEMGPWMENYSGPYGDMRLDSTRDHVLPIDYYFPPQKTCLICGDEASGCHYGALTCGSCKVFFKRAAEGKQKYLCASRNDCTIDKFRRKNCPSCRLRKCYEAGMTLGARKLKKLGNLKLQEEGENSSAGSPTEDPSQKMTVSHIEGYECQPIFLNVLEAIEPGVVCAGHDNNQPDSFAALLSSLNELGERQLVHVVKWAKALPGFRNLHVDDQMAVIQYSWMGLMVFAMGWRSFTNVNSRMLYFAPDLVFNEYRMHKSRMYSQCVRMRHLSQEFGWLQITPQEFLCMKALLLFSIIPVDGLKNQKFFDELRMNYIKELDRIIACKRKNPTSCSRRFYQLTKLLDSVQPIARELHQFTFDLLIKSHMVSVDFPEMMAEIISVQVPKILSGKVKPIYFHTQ

[2] = target: T1, Androgen receptor (Rattus norvegicus); experiment: Anti-androgenic activity in vivo on groups of five rats treated with seven daily oral doses of testosterone propionate at 200 ug/kg; type: functional, organism-based; conditions: in the assay text read “seven daily subcutaneous doses” for “seven daily oral doses”
In short: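 Male rats, five per group, castrated at 24 days of age, then given testosterone propionate 200 µg/kg subcutaneously daily for seven days. Antiandrogen was given orally, daily, over the same seven days. Rats were killed 24 h after the last dose and seminal vesicles weighed. Percent inhibition of testosterone-stimulated weight was taken against a running castrate control, and ED50 was read from the dose-response curve.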

[3] = target: T1, Androgen receptor (Rattus norvegicus); experiment: In vitro relative binding affinity for rat Androgen receptor
[4] = Partition coefficient (logP); type: physicochemical; conditions: octanol/water
[5] = target: T1, Androgen receptor (Rattus norvegicus); experiment: Inhibition of anti-androgenic activity in vivo on groups of five rats treated with seven daily subcutaneous doses of testosterone propionate at 200 ug/kg

Q: With `CC(=O)C(O)(/C=C/c1ccc(Cl)c(Cl)c1)C(F)(F)F` (configuration not stated) as the compound, how does the relative binding affinity (RBA) [1] read?
A: Its relative binding affinity (RBA) is 0.4.

Q: For `N#CCC(O)(/C=C/c1ccc(Cl)c(Cl)c1)C(F)(F)F` (configuration not stated), which relative binding affinity (RBA) [1] is on record?
A: The relative binding affinity (RBA) was 3.6.

Q: And the ED50 [2]?
A: Its ED50 is 2.5 mg/kg.

Q: Which relative binding affinity (RBA) [3] does the source give for `CC(O)(CF)C(=O)Nc1ccc([N+](=O)[O-])c(C(F)(F)F)c1` (configuration not stated) here?
A: The relative binding affinity (RBA) was 5.9.

Q: And the logP [4]?
A: The logP was 3.5.

Q: With `CC(O)(C(=O)Nc1ccc([N+](=O)[O-])c(C(F)(F)F)c1)C(F)F` (configuration not stated) as the compound, how does the logP [4] read?
A: The logP was 3.76.

Q: For `OC(/C=C/c1ccc(Cl)c(Cl)c1)(C(F)(F)F)C(F)(F)F`, which relative binding affinity (RBA) [1] is on record?
A: The relative binding affinity (RBA) was under 0.2.

Q: For `CC(C)(O)C(=O)Nc1ccc([N+](=O)[O-])c(C(F)(F)F)c1` [HYDROXYFLUTAMIDE], which relative binding affinity (RBA) [1] is on record?
A: Its relative binding affinity (RBA) is 2.1.

Q: What about the logP [4] of the same compound?
A: Its logP is 2.7.

Q: For `CC(C(=O)Nc1ccc([N+](=O)[O-])c(C(F)(F)F)c1)C(F)(F)F` (configuration not stated), which logP [4] is on record?
A: Its logP is 3.71.

Q: With `CC(C)(O)C(=O)Nc1ccc(Cl)cc1` as the compound, how does the logP [4] read?
A: Its logP is 2.

Q: For `CC(C)C(=O)Nc1ccc([N+](=O)[O-])c(C(F)(F)F)c1` [FLUTAMIDE], which logP [4] is on record?
A: Its logP is 3.35.

Q: For `OC(/C=C/c1ccc(Cl)c(Cl)c1)(CCl)C(F)(F)F` (configuration not stated), which relative binding affinity (RBA) [1] is on record?
A: The relative binding affinity (RBA) was 1.8.

Q: And the ED50 [2]?
A: Its ED50 is 2 mg/kg.

Q: Which relative binding affinity (RBA) [1] does the source give for `NC(=O)CC(O)(/C=C/c1ccc(Cl)c(Cl)c1)C(F)(F)F` (configuration not stated) here?
A: The relative binding affinity (RBA) was 0.5.

Q: And the ED50 [2]?
A: The ED50 was 2.5 mg/kg.

Q: For `CC(C)(O)C(=O)Nc1ccc([N+](=O)[O-])cc1`, which logP [4] is on record?
A: Its logP is 1.61.

Q: Which inhibition [5] does the source give for `Cc1c(C(C)(O)C(F)(F)F)[nH]c2ccccc12` (configuration not stated) here?
A: The inhibition was 33%.

Q: What about the relative binding affinity (RBA) [1] of the same compound?
A: Its relative binding affinity (RBA) is 6.7.

Q: Which relative binding affinity (RBA) [3] does the source give for `CC(O)(/C=C/c1ccc(Cl)c(Cl)c1)C(F)(F)F` (configuration not stated) here?
A: The relative binding affinity (RBA) was under 0.2.

Q: For `CC(O)(C(=O)Nc1ccc([N+](=O)[O-])c(C(F)(F)F)c1)C(F)(F)F` (configuration not stated), which logP [4] is on record?
A: Its logP is 3.21.

Q: Which logP [4] does the source give for `CN(C(=O)C(C)(C)O)c1ccc([N+](=O)[O-])c(C(F)(F)F)c1` here?
A: The logP was 3.06.
